This is a sample that favours compounds with a hit; in the whole collection about 4.6% have one here.
GPR7 antag – blocks human GPR7 receptor signaling | P48145 | GPR7-expressing cells, fluorescence antagonist assay | inhibition, % at 4.4 µM | hit rate 1.1% among 290,000 | AID 1861; in the data active = inhibition above about 16%, passing the limit was not always enough;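 note: cells stimulated with the agonist NPW; 0% = agonist with vehicle and 100% = vehicle without agonist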
TAAR1 ag – agonists of human TAAR1 | activation, % at 3 µM | CHO RD-HGA16 TAAR1, Fluo-8 calcium fluorescence; vehicle wells 0%, saturating PEA agonist 100% | AID 624467 | Q96RJ0 | hit rate 0.99% among 360,000;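 active = activation above the mean activation of all test compounds in the run plus 3 SD, cut at about 38% in these data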
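System: CHO-derived RD-HGA16 cells with stable Gα16 and human TAAR1 / Times: 17-24 h plating, Fluo-8 75 min 37 °C, 30 min RT / Technique: calcium-sensitive Fluo-8 signal, excitation 470-495, emission 515-575 nm / Measure: % activation relative to PEA EC100 response / Benchmarks: DMSO and PEA EC100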
CHO parental Ca – counter-screen for OX1R antagonists: effect in parental CHO cells. parental CHO-K1, ATP-induced calcium, Fluo-8 fluorescence. inhibition, % at 5.6 µM. hit rate 0.63% among 330,000;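 active = inhibition above that plate's mean sample inhibition plus 3 SD, cut at about 26% in these data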;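 note: 0% = ATP-challenged DMSO wells and 100% = DMSO wells without ATP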
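Measured by: calcium-sensitive Fluo-8 fluorescence / Test system: CHO parental line / Controls: ATP-challenged DMSO wells low, unchallenged DMSO wells high / Measure: % inhibition / Compound: single nominal dose of 5.6 µM per compound / Replicates: single well per compound, no replicates / Reagent: ATP as calcium-mobilizing challenge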
TAAR1 antag – antagonists of human TAAR1 | CHO RD-HGA16 TAAR1, Fluo-8 calcium fluorescence, antagonist | inhibition, % at 3 µM | hit rate 1.5% among 360,000 | AID 624466;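 active = inhibition above a per-plate cutoff, the mean inhibition of test compounds on that plate plus 3 SD, cut at about 49% in these data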;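 note: 0% = DMSO plus EC80 beta-PEA response and 100% = DMSO alone without agonist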
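Material: CHO RD-HGA16 cells bearing hTAAR1; compound dosing: one-point dosing, 3 µM nominal final; schedule: dye loading 75 min at 37 °C, then 30 min room temperature; measured by: calcium fluorescence with Fluo-8; control set: vehicle and agonist controls; replication: n of 1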
OX1R antag-1 – human HCRTR1 antagonism | CHO/OX1R cells, Fluo-8 calcium fluorescence, orexin A | hit rate 0.43% among 330,000 | inhibition, % at 5 µM;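 active = inhibition above its plate's threshold, mean inhibition of all tested compounds on the plate plus 3 SD, cut at about 37% in these data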;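 note: 0% = orexin A challenge wells and 100% = SB-334867-A antagonist wells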
Target sequence (O43613 whole entry, looked up): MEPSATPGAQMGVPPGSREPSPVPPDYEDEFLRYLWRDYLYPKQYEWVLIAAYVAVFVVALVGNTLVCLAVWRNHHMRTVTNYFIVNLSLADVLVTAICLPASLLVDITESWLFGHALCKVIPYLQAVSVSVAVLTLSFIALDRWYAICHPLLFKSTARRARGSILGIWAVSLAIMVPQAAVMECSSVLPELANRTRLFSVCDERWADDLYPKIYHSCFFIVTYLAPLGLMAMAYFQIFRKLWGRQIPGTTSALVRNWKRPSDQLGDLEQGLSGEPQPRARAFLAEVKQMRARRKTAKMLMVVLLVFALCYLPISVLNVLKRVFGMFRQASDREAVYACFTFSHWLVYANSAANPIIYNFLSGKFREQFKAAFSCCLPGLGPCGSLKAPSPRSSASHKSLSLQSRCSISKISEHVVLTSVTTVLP
OX1R antag-2 – blocks the human orexin 1 receptor. O43613. hit rate 1.8% among 330,000. OX1R-expressing cells, FRET antagonist read-out. inhibition, % at 6.6 µM; in the data active = inhibition mostly above about 38%, no sharp cut-off; inactive = mostly below about 40%;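 note: 0% = agonist challenge alone and 100% = reference antagonist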
GPR7 antag conf – confirmation of human GPR7 antagonists; shares compounds with GPR7 antag; GPR7-expressing cells, calcium fluorescence antagonist mode; inhibition, % at 4.4 µM; hit rate 52% among 2,400; in the data active = inhibition above about 24%;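 note: stimulated with the GPR7 agonist NPW; 0% = agonist plus vehicle and 100% = vehicle alone without agonist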
MCHR1 antag – antagonizes human MCHR1, a GPR7 antagonist counter-screen. inhibition, % at 4.4 µM. MCHR1-expressing cells, fluorescence antagonist assay. hit rate 62% among 2,400. shares compounds with GPR7 antag; in the data active = inhibition above about 22%;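 note: 0% = vehicle with agonist and 100% = vehicle without agonist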
* hit, by the source's call; nt = no result shown.

SMILES | GPR7 antag | TAAR1 ag | CHO parental Ca | TAAR1 antag | OX1R antag-1 | OX1R antag-2 | GPR7 antag conf | MCHR1 antag
CC(OC(=O)CCCNC(=O)c1ccc(Cl)cc1)C(=O)N(C)Cc1ccccc1 (configuration not stated) | 35* | 3 | -13 | -14 | -15 | 30 | -2 | 5
CCN1C(=O)C(CC(=O)Nc2ccc(F)cc2)N(CCCN2CCN(c3ccc(F)cc3)CC2)C1=S (configuration not stated) | 33* | 30 | -3 | 53* | -7 | 9 | 29* | 62*
Clc1ccc(-c2noc(CSc3nnc(Cc4cccs4)n3-c3ccccc3)n2)cc1 | 28* | 2 | 1 | 12 | -34 | 28 | 1 | 42*
Cc1noc(C)c1S(=O)(=O)N1CCCC(C(=O)N2CCN(C3CCCCC3)CC2)C1 (configuration not stated) | 3 | -1 | -17 | -9 | -20 | 5 | nt | nt
N#CC(c1ccc(O)cc1)N1CCOCC1 (configuration not stated) | -6 | 3 | -2 | 12 | 0 | 14 | nt | nt
CC1CN/C(=C\C(=O)c2ccccc2)C(=O)N1 (configuration not stated) | 30* | 9 | 6 | -1 | -8 | 65 | 2 | 2
COc1ccc(Nc2nnc(-c3ccc(C(=O)NCCO)cc3)c3ccccc23)cc1 | 60* | -1 | -15 | -2 | -10 | 25 | 2 | 36*
Cc1ccc(Cl)cc1N1CCN(C(=O)C2CCC(=O)N(C3CCCCCC3)C2)CC1 (configuration not stated) | 26* | 3 | -9 | -19 | -14 | 13 | 37* | 55*
O=C(Nc1ccc(Cl)c(Cl)c1)c1ccc2c(c1)OCO2 | 27* | 3 | -7 | 10 | -9 | 21 | 13 | 32*
Oc1ccc2ccccc2c1-c1sc(Nc2ccccc2)n[n+]1-c1ccc(F)cc1 | -10 | 14 | -17 | 6 | -21 | 5 | nt | nt
Cc1cc(C)c2c(=O)n(CC(=O)NCCCN3CCOCC3)sc2n1 | 3 | nt | -8 | nt | -11 | 10 | nt | nt
COc1cccc2cc(C(=O)OC3CCN(C)CC3)c(=O)oc12 | -4 | 1 | -14 | 22 | -30 | 40 | nt | nt
COc1ccc(NC(=O)CC2CCCC2)cc1OC | 5 | 2 | -7 | -10 | -7 | 12 | nt | nt
CCn1c(NCc2ccc(N(C)C)cc2)nc2ccccc21 | -1 | 9 | -11 | -7 | -18 | 25 | nt | nt
COc1cc(C(=O)N/N=C/c2coc3ccc(Cl)cc3c2=O)ccc1O | 31* | 3 | 1 | -10 | 4 | 15 | -7 | -1
COc1ccccc1CC(=O)N1CCN(c2cccc(C(F)(F)F)c2)CC1 | 26* | 3 | -1 | -4 | -2 | 12 | 38* | 38*
C(=C\c1ccccc1)/CSc1nnc(-c2cnccn2)n1Cc1ccco1 | 21* | -3 | -14 | -1 | -13 | 22 | 24* | 39*
Cc1cccc(C(=O)Nc2ccc(C(=O)/C=C/c3ccncc3)cc2)c1 | 46* | 18 | 2 | 60* | 5 | 17 | 74* | 104*
O=C(OCc1cc2ccccc2[nH]c1=O)c1ccncc1 | -18 | 2 | -9 | -6 | 2 | 19 | nt | nt
CN(C)Cc1c(C(=O)N/N=C/c2cccc(OCc3c(F)cccc3Cl)c2)nnn1-c1nonc1N | 3 | 4 | -5 | -23 | 17 | 9 | nt | nt
O=C(CCC(=O)N1CCSc2ccccc21)Nc1ccc(F)cc1 | 32* | 7 | -13 | 20 | -27 | 3 | -2 | 5
COc1ccc(C(=O)NC(=S)N(C)C2CCCCC2)cc1Br | -3 | -1 | -21 | -38 | -12 | 23 | nt | nt
Cc1ccc(-n2nnnc2-c2cnc3ccc(Cl)cc3c2-c2ccccc2)cc1 | -2 | 0 | -23 | -11 | -23 | 11 | nt | nt
CCc1ccc(NC(=S)NCc2ccccc2)cc1 | 9 | 1 | 13 | -20 | -11 | 15 | nt | nt
N#Cc1nc(COc2ccccc2F)oc1NCc1ccc(F)cc1 | 6 | -1 | -3 | 26 | -18 | 13 | nt | nt
SMILES | GPR7 antag | TAAR1 ag | CHO parental Ca | TAAR1 antag | OX1R antag-1 | OX1R antag-2 | GPR7 antag conf | MCHR1 antag
O=C(CNS(=O)(=O)c1ccccc1)OCC(=O)c1ccc(OC(=O)c2ccccc2)cc1 | 24* | 13 | -5 | 42 | 13 | 6 | 26* | 39*
COC(=O)C1CCCCN1C(=O)c1ccc2oc(C(C)C)nc2c1 (configuration not stated) | 26* | -1 | 2 | 2 | -46 | 24 | 6 | 3
COc1ccccc1N1CCN(S(=O)(=O)c2ccc3c(c2)oc(=O)n3C)CC1 | 30* | 2 | -1 | -1 | -9 | 12 | 4 | -2
O=C(NNC(=S)Nc1ccccc1)c1cc(-c2cccnc2)nc2ccccc12 | -16 | 7 | -24 | 21 | -34 | 25 | nt | nt
COc1ccccc1C(=O)N1CCN(c2cccc(Cl)c2)CC1 | 25* | 10 | -21 | 3 | -17 | 18 | 15 | 25*
O=C(CNC(=O)COc1ccccc1)NCc1cccnc1 | 1 | 0 | 2 | -6 | -13 | 22 | nt | nt
O=C1/C(=N\O)Cc2ccccc21 | 27* | 7 | -8 | 18 | -3 | 15 | 6 | -1
Cc1ccc(-c2cc(N)n(Cc3ccc(Cl)cc3)n2)cc1 | -28 | 4 | -12 | 7 | -11 | 26 | nt | nt
CCc1cc2c(NCc3ccccc3)nc(C)nc2s1 | 23* | 1 | 22 | -7 | -14 | 36 | 17 | 38*
COc1ccc(CCN(C)C(=S)Nc2ccc(SC(F)F)cc2)cc1OC | 39* | 5 | -2 | 13 | -4 | 17 | 12 | 11
C[C@@H](CO)NC(=O)c1[nH]cnc1C(=O)Nc1ccccc1 | nt | 3 | nt | -7 | nt | nt | nt | nt
N#Cc1cc([N+](=O)[O-])ccc1NC(=O)COC(=O)C12CC3CC(CC(C3)C1)C2 | -9 | nt | -10 | nt | -26 | 33 | nt | nt
CCCCCCCN1C(Nc2ccccc2)=NC[C@@H]1Cc1ccccc1 | 50* | 31 | -22 | 9 | -28 | 13 | 48* | 48*
C=CCC[C@@H](Cc1ccc(F)cc1)C(=O)OC[C@H](C)NC(=O)[C@@H](CC=C)CC(=O)N(CCO)Cc1ccccc1 | nt | 1 | -36 | -2 | -36 | 8 | nt | nt
COc1ccc(F)cc1C(=O)C1CCCN(Cc2cn(C)c3ccccc23)C1 (configuration not stated) | 24* | 7 | -11 | -14 | -13 | 29 | 33* | 30*

High-throughput results from PubChem BioAssay.
